High-throughput results from PubChem.
LMPTP block – LMPTP phosphatase inhibitors, primary screen, biochemical, fluorescence intensity, uHTS. Low molecular weight phosphotyrosine protein phosphatase (Homo sapiens), P24666. recombinant LMPTP-A, OMFP fluorogenic substrate. inhibition, % at 20 µM. hit rate 0.22% among 360,000. AID 651560, 2012;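 active = compounds that cut the enzyme signal by at least half of the control window in the single-dose screen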;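 also: plate controls were DMSO wells with enzyme plus substrate for no effect and substrate without enzyme for full effect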
Target sequence (P24666 whole entry, looked up): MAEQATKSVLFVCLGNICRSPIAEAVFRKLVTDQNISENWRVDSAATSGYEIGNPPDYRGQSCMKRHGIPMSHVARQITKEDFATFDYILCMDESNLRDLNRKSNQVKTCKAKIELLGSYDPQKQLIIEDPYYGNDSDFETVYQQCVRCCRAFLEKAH
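Test system: LMPTP-A, protein tyrosine phosphatase of low molecular weight; Input: 0.625 nM enzyme; Incubation: 50 min dark incubation at room temperature; Signal: endpoint fluorescence intensity from OMFP dephosphorylation; Read-out basis: % inhibition versus control wells.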
Scp-1 inhibitor – Scp-1 phosphatase inhibitors, primary screen, biochemical, colorimetric, uHTS. Carboxy-terminal domain RNA polymerase II polypeptide A small phosphatase 1 (Homo …. Recombinant Scp1, phosphopeptide, malachite green phosphate absorbance. inhibition, % at 20 µM. hit rate 0.88% among 340,000. AID 493091, 2011;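 active = inhibition above about 50% at 20 µM, limit read from the data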;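 also: plate controls were DMSO wells with enzyme for no effect and wells lacking enzyme for full effect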
Target sequence (Q9GZU7 76-261 limits assumed): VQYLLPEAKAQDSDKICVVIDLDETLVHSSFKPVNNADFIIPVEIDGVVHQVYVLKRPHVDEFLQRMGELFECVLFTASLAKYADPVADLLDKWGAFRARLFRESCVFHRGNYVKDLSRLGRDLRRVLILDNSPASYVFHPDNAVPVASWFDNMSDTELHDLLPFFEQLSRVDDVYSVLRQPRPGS
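Test system: SCP-1 catalytic domain; Buffer or medium: Acidic Tris acetate buffer with magnesium and detergent; Also added: Phosphorylated 17-residue peptide substrate; Compound: single 20 µM dose, 1% DMSO; Schedule: enzyme reaction 45 min at room temperature, colour 5 min, stabilisation 30 min; Signal: Phosphate-binding colour reagent, absorbance read at 630 nm.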
STEP block – STEP phosphatase inhibitors, primary screen, biochemical, fluorescence intensity, uHTS; Tyrosine-protein phosphatase non-receptor type 5 (Homo sapiens), P54829; recombinant STEP, OMFP fluorogenic substrate; inhibition, % at 20 µM; hit rate 0.25% among 360,000; AID 588621, 2011;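 active = inhibition at 20 µM, scaled per plate between control wells, above about 37%, limit read from the data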;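 also: 0% = DMSO with enzyme and substrate and 100% = substrate only without enzyme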
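System: STEP (striatal-enriched tyrosine phosphatase) enzyme, cell-free; medium: Bis-Tris pH 6.0 buffer with DTT, detergent; dosing: 20 µM, 1% DMSO; times: reaction 20 min, ambient temperature; detection: fluorescence, 480/540 nm; read-out basis: normalized % inhibition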
SUMO1 PPI mod – modulators of SUMO1 protein-protein interactions, primary screen, biochemical, uHTS; SUMO1 binding to a labelled peptide, TR-FRET, 1 h; AID 602429, 2012; hit rate 0.33% among 360,000; Small ubiquitin-related modifier 1 (Homo sapiens), P63165; inhibition, % at 20 µM; in the data active = inhibition above about 37%
Target sequence (P63165 whole entry, looked up): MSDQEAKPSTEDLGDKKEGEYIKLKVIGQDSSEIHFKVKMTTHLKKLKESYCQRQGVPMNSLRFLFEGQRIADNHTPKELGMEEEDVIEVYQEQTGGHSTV
HKDC1 inh – HKDC1 hexokinase inhibitors, primary screen, biochemical, fluorescence, uHTS | recombinant HKDC1, G6PDH/diaphorase resazurin coupled fluorescence | inhibition, % at 20 µM | hit rate 0.16% among 340,000;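 active = inhibition above about 35% when tested at 20 µM, limit read from the data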;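 also: plate controls were DMSO wells with enzyme for no effect and DMSO wells lacking enzyme for full effect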
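Assay system: recombinant HKDC1 hexokinase; detection: coupled resazurin fluorescence, excitation 525 nm, emission 613 nm; benchmarks: DMSO-plus-enzyme-mix negative control, buffer-substituted positive control; compound dosing: single 20 µM dose; schedule: 90 min at room temperature in dark; also added: glucose plus 1 mM ATP as hexokinase substrates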
DNMT1 block – human DNMT1 methyltransferase inhibitors, primary screen, biochemical, molecular beacon, fluorescence, HinP1I cleavage, uHTS | inhibition (reported as % activation of signal), % at 10 µM | hit rate 0.83% among 360,000 | AID 588458, 2011; in the data active = inhibition above about 50%
Scp-1 conf – Scp-1 phosphatase inhibitors, retest, confirmation, biochemical, colorimetric, single concentration; hit rate 61% among 2,500; recombinant SCP-1 catalytic domain, phosphate release, malachite green absorbance; inhibition, % at 20 µM; AID 540281, 2011; shares compounds with Scp-1 inhibitor;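 also: plate controls were DMSO with enzyme for no effect and buffer wells lacking enzyme for full effect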
MG interference – colorimetric readout interference by compounds, confirmation, artefact control for Scp-1 inhibitor project, biochemical, single concentration; Colorimetric interference counterscreen, malachite green absorbance 630 nm; shares compounds with Scp-1 inhibitor; 2,500 tested, under 10 active; apparent inhibition (interference), % at 20 µM;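 also: compounds added after enzyme reaction finished so only phosphate colour detection is probed; plate controls were DMSO wells with completed Scp-1 reaction for no effect and substrate wells lacking enzyme for full effect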
Scp-1 Tm shift – Scp-1 binding by thermal shift, confirmation, orthogonal assay for Scp-1 inhibitor project, biophysical, differential scanning fluorimetry; shares compounds with Scp-1 inhibitor; Recombinant SCP1, Sypro Orange thermal shift Tm; thermal shift relative to vanadate control, % at 40 µM; hit rate 25% among 1,500;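 active = substances whose mean melting-temperature shift, as a percentage of the reference inhibitor's shift, reaches about 5.3%, limit read from the data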;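 also: 0% = Tm of DMSO wells and 100% = Tm with sodium orthovanadate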
HKDC1 act conf – HKDC1 hexokinase activators, confirmation, biochemical, single concentration; recombinant HKDC1, G6PDH/diaphorase resazurin fluorescence; stronger effect = lower value; inhibition, % at 20 µM; AID 504708, 2011; hit rate 14% among 740; shares compounds with HKDC1 inh;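 active = inhibition at or below a set negative limit, negative inhibition meaning the enzyme was activated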
DNMT1 confirm – DNMT1 methyltransferase inhibitor retest, confirmation, biochemical, molecular beacon, fluorescence, single concentration; shares compounds with DNMT1 block; DNMT1 molecular beacon HinP1I cleavage; inhibition, % at 10 µM; hit rate 8% among 2,300;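 active = average inhibition of at least 30% in the single-concentration confirmation test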
Beacon interf – counter-screen for DNMT1 inhibitors: spectral interference. hit rate 1% among 2,300. AID 602387. activation (fluorescence interference), % at 10 µM. DNMT1 molecular beacon spectral interference counterscreen, fluorescence 485/520. shares compounds with DNMT1 block;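 active = activation of at least 30% at 10 µM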;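 also: DNMT1 catalytic domain with a HinP1I cleavage step and a FAM/dabcyl DNA beacon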
* hit, by the source's call; x = no result given. Hits are enriched below; roughly 1.8% of the tested compounds scored in any of these assays.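 The calls were made as follows, unless noted: active = inhibition of at least 30% at 20 µM; inactive = the rest.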

SMILES | LMPTP block | Scp-1 inhibitor | STEP block | SUMO1 PPI mod | HKDC1 inh | DNMT1 block | Scp-1 conf | MG interference | Scp-1 Tm shift | others
Oc1ccc(C[C@H]2CN([C@@H](Cc3ccc(O)cc3)CN3CCC[C@@H]3CN3C(=S)NC[C@@H]3Cc3ccccc3)C(=S)N2CC2CCCCCC2)cc1 | 4.1 | x | 2.7 | 2.7 | x | -37.1 | x | x | x
NC(=S)N/N=C/c1ccc(Br)o1 | -0.1 | -6.0 | -1.1 | -2.6 | -55.3 | 5.2 | x | x | x | HKDC1 act conf=-9.9
O=C(COC(=O)c1cccs1)NCc1ccco1 | 3.8 | 96.8* | 3.1 | 5.4 | 2.4 | 72.8* | 63.9* | -17.0 | 4.6 | DNMT1 confirm=3.2;Beacon interf=6.6
C#CCSc1nsc(SCC#C)c1C#N | 25.8 | 80.2* | 14.5 | 10.9 | 3.0 | 77.1* | 66.3* | -16.4 | 1.3 | DNMT1 confirm=15.9;Beacon interf=1.9
CC1(OC(=O)c2ccc(Cl)nc2)C(=O)C=C2C=C3CCCN3C=C2C1=O (centres undefined) | 3.7 | 64.6* | 10.3 | 15.0 | 15.5 | 66.4* | 16.4 | -11.7 | x | DNMT1 confirm=5.8;Beacon interf=3.6
C1CCc2c(c(N3CCOCC3)nc3sc4c(N5CCOCC5)nnnc4c23)C1 | -1.8 | -8.9 | -2.7 | 6.5 | 0.8 | 0.6 | x | x | x
Cn1cnnc1SCC(=O)Nc1sc2c(c1C(N)=O)CCC2 | 45.4 | 64.8* | 6.5 | 43.1* | 22.0 | 85.0* | 73.3* | -6.5 | 12.8* | DNMT1 confirm=17.4;Beacon interf=2.6
COc1ccc(S(=O)(=O)N2CCOCC2)cc1NC(=O)CN1C(=O)NC2(CCC(C)CC2)C1=O (centres undefined) | -0.2 | x | -1.2 | -0.9 | x | 5.0 | x | x | x
O=C(COC(=O)c1cncc(Br)c1)NCc1ccc(F)cc1 | -0.9 | 3.5 | -0.6 | -0.4 | -2.5 | -2.8 | x | x | x
COCCCNC(=O)/C(C#N)=C/c1ccc(OCC(=O)O)c(OC)c1 | 15.3 | 57.1* | 34.3 | 26.5 | 8.6 | 89.4* | 60.4* | -9.0 | 7.5* | DNMT1 confirm=17.1;Beacon interf=0.0
NC(=S)n1[nH]c(-c2ccc([N+](=O)[O-])cc2)c(N=Nc2ccccc2[N+](=O)[O-])c1=O | 10.4 | 63.0* | 6.9 | 5.4 | -2.7 | 84.7* | 37.5* | -18.6 | 10.5* | DNMT1 confirm=-2.2;Beacon interf=-8.4
COC(=O)/C(=C\c1ccc([N+](=O)[O-])o1)NC(=O)c1ccccc1 | 0.1 | -3.3 | 1.5 | -20.1 | 0.5 | 5.5 | x | x | x
Cc1[nH]c2c(C)cccc2c(=O)c1CN1CCCCCC1 | 10.5 | -13.5 | 1.1 | -22.9 | -0.5 | -1.6 | x | x | x
CC1CCCC(NC(=S)NC(=O)c2ccco2)C1C (centres undefined) | 1.0 | -6.1 | -0.8 | 6.2 | 0.3 | -0.9 | x | x | x
CN(CC(=O)Nc1ccccc1Cl)C(=O)CN1C(=O)NC(c2ccccc2)(c2ccccc2)C1=O | -0.3 | -7.7 | 1.3 | 2.5 | -1.0 | -4.3 | x | x | x
C=CCn1c(COc2ccccc2F)nnc1SCC(=O)NC(=O)NCc1ccco1 | 6.2 | 91.5* | -0.9 | 1.3 | 5.4 | 41.5 | 65.4* | 1.7 | -7.0
CCn1c(=O)c(=O)[nH]c2cc(C(=O)NCc3ccc(F)cc3)ccc21 | 1.0 | -3.6 | 0.7 | 1.6 | -2.4 | 1.7 | -2.7 | -5.2 | x
O=C(CCN1C(=O)/C(=C\c2cccc(Br)c2)SC1=S)N1CCOCC1 | -1.9 | -4.5 | -0.6 | 4.2 | -7.1 | 11.8 | x | x | x
O=C(COC(=O)c1cc(Cl)nc(Cl)c1)Nc1ccc(Cl)c(S(=O)(=O)N2CCOCC2)c1 | 1.0 | 0.5 | -1.0 | 22.2 | -0.1 | -3.7 | x | x | x
O=C(Cc1coc2cc3c(cc12)CCC3)OCc1cc(=O)n2c(n1)sc1ccccc12 | 8.8 | 63.3* | 2.1 | 6.0 | 2.2 | 84.8* | 51.3* | -30.2 | 6.3* | DNMT1 confirm=0.6;Beacon interf=1.6
C[C@]12CCC3C(CC=C4C[C@@H](O)CC[C@@]43C)C1CCC2[C@]1(C)CCC(=O)O1 (some centres undefined) | -0.6 | 58.4* | -2.6 | 3.0 | -0.7 | -0.9 | -1.6 | -12.0 | x
Cc1ccc(NC(=O)CCc2nc3sc4c(c3c(=O)[nH]2)CCCC4)nc1 | 6.4 | 61.6* | 3.3 | 21.0 | 0.0 | 50.3* | 66.0* | -10.9 | 9.0* | DNMT1 confirm=4.4;Beacon interf=2.7
CN(C)S(=O)(=O)c1ccc(N2CCCC2)c(C(=O)OCC(=O)N2CCN(c3ccccc3)CC2)c1 | 0.8 | 1.8 | 0.5 | -1.3 | -4.4 | -1.0 | x | x | x
N#Cc1c(-c2ccccc2)cc(-c2cccs2)nc1SCC(=O)O | 0.4 | 3.6 | 5.0 | -7.4 | 8.5 | -0.4 | x | x | x
COc1cccc(C(C)(O)c2nc(-c3ccc(C)c(C)c3)cs2)c1 (centres undefined) | 2.3 | x | -0.2 | -1.5 | x | 1.5 | x | x | x
CC(C)[C@H](NC(=O)c1ccco1)C(=O)OCc1cc(=O)n2c(n1)sc1ccccc12 | 20.8 | 82.9* | -0.4 | 11.3 | 5.1 | 83.9* | 59.5* | -14.2 | 1.6 | DNMT1 confirm=16.9;Beacon interf=-0.6
CCCCN1C(=O)C(CC(=O)NC2CCCC2)CC(C(=O)N2CCCCCC2)=C1C (centres undefined) | -1.4 | x | x | 0.0 | x | x | x | x | x
COc1cccc(NC(=O)CN(C)C(=O)c2cc(-c3ccco3)nc3ccccc23)c1 | 12.4 | 64.3* | 4.4 | -5.4 | 1.0 | 54.6* | 60.8* | -12.3 | 5.3* | DNMT1 confirm=2.6;Beacon interf=0.3
